Values belong to the compound of their own block, whether it stands above or below them. Where a SMILES comes first, the peptide text is derived from it. The star is where a group is joined. AMC = Cc1cc(=O)oc2cc(N*)ccc12; Boc = CC(C)(C)OC(=O)*
Tests used:
PmC11 [1] = test: E64 inhibition of PmC11 proteolytic activity; format: biochemical, Parabacteroides merdae; conditions: 4-fold excess of E64; Figure S5B
clostripain = conditions: rather than covalently modifying the catalytic cysteine; ref [38],[39]; cited from earlier work
PmC11 [2] = test: Michaelis-Menten kinetics of fluorogenic AMC substrate hydrolysis; format: biochemical, Parabacteroides merdae; conditions: 25 nM PmC11; PBS (pH 7.4), 5 mM DTT, 0.1 mM EDTA, 1 mM CaCl2, 0.1% CHAPS; 25 °C
Procedure, shortened: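 Recombinant His6-tagged WT PmC11 was expressed in E. coli, self-matured, and purified by Ni-NTA and anion exchange. Reactions were started by adding Ac-VLTK-AMC at 400 pM to 400 μM. Fluorescence (excitation 355 nm, emission 460 nm) was read every 20 s for 25 min. KM and kcat were obtained by Michaelis-Menten fitting of hydrolysis rates.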

PmC11 [3] = target: PmC11 (Parabacteroides merdae, UniProt A0A9Q4WVB1); format: biochemical
Procedure, shortened: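 Recombinant His6-tagged WT PmC11 was expressed in E. coli BL21DE3pLysS, self-matured during expression, and purified by Ni-NTA then anion exchange. Test compound was applied at decreasing amounts from 5 μM to 10 nM during the 30 min preincubation. IC50 was derived from the rate of substrate hydrolysis measured after substrate addition.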

PmC11 [4] = conditions: ref [16]; cited from earlier work

Compound: CC(C)C[C@H](NC(=O)[C@H]1O[C@@H]1C(=O)O)C(=O)NCCCCN=C(N)N (relative stereo) [E64, L-trans-Epoxysuccinyl-leucylamido(4-guanidino)butane]
loss of proteolytic activity (PmC11 [1]): 30% | manner of clostripain inhibition (in words) (clostripain): reversible competitive

Compound: CC(=O)N[C@H](C(=O)N[C@@H](CC(C)C)C(=O)N[C@H](C(=O)N[C@@H](CCCCN)C(=O)Nc1ccc2c(C)cc(=O)oc2c1)[C@@H](C)O)C(C)C [Ac-VLTK-AMC] (Ac-VLTK-{AMC})
kcat/KM (catalytic efficiency) (PmC11 [2]): 1.6 x 10^5 s^−1M^−1

IC50 (PmC11 [3]): < 25 nM
Compound: CC(=O)N[C@H](C(=O)N[C@@H](CC(C)C)C(=O)N[C@H](C(=O)N[C@@H](CCCCN)C(=O)COC(=O)c1c(C)cccc1C)[C@@H](C)O)C(C)C [Ac-VLTK-AOMK, acetyl-Val-Leu-Thr-Lys acyloxymethyl ketone (2,6-dimethylbenzoic acid-derived acyloxy leaving group)]

Compound: Cc1cc(=O)oc2cc(NC(=O)C(CCCN=C(N)N)NC(=O)c3ccccc3)ccc12.Cl (stereo not shown) [Bz-Arg-AMC]
hydrolysis by PmC11 (in words) (PmC11 [4]): hydrolyze

Compound: Boc-Val-Leu-Lys-{AMC}
hydrolysis by PmC11 (in words) (PmC11 [4]): hydrolyze

Compound: Z-Gly-Gly-Arg-AMC
hydrolysis by PmC11 (in words) (PmC11 [4]): hydrolyze
